Here are results for four molecules from ChEMBL document CHEMBL3046628, “Synthesis and herbicidal activity of 2-cyano-3-substituted-pyridinemethylaminoacrylates” (J Agric Food Chem, 2003).

For series [1], the system named is Medicago sativa. Kind of series: Herbicidal activity against Medicago sativa (alfalfa) at 75 g/ha. Format: functional.
Series [2] concerns Medicago sativa. Kind of series: Herbicidal activity against Medicago sativa (alfalfa) at 150 g/ha. Format: functional.
Series [3] concerns Medicago sativa. The series is described as follows: Herbicidal activity against Medicago sativa (alfalfa). Format: functional.
Series [4] relates to Medicago sativa. The series is described as follows: Herbicidal activity against Medicago sativa (alfalfa) at 37.50 g/ha. Format: functional.
Series [5] deals with Medicago sativa. The series is described as follows: Herbicidal activity against Medicago sativa (alfalfa) at 18.75 g/ha. Format: functional.
Series [6] has as its system Amaranthus retroflexus. Kind of series: Post-emergence herbicidal activity against Amaranthus retroflexus at 75 g/ha applied through spraying after first true leaf expanded. Format: functional. The method in brief:
(§1)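 Seeds sown in 6 cm diameter plastic boxes containing artificial mixed soil. Amaranthus retroflexus seed was reproduced outdoors and stored at room temperature. Alfalfa and rape seed came from a crop institute.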

For series [7], the system named is Amaranthus retroflexus. Kind of series: Post-emergence herbicidal activity against Amaranthus retroflexus at 300 g/ha applied through spraying after first true leaf expanded. Format: functional. The procedure, abridged: as §1
Series [8] deals with Medicago sativa. Kind of series: Post-emergence herbicidal activity against Medicago sativa (alfalfa) at 75 g/ha applied through spraying after first true leaf expanded. Format: functional. The procedure, abridged: as §1
Series [9] deals with Medicago sativa. The series is described as follows: Pre-emergence herbicidal activity against Medicago sativa (alfalfa) at 1.5 kg/ha applied through spraying immediately after seed plantings. Format: functional. The method in brief:
as §1

In series [10] the test system is Amaranthus retroflexus. The series is described as follows: Pre-emergence herbicidal activity against Amaranthus retroflexus at 1.5 kg/ha applied through spraying immediately after seed plantings. Format: functional. The method in brief:
as §1

In series [11] the test system is Brassica napus. Kind of series: Post-emergence herbicidal activity against Brassica napus (oilseed rape) at 1.5 kg/ha applied through spraying after first true leaf expanded. Format: functional. The method in brief:
as §1

Series [12] has as its system Medicago sativa. Kind of series: Post-emergence herbicidal activity against Medicago sativa (alfalfa) at 300 g/ha applied through spraying after first true leaf expanded. Format: functional. The procedure, abridged: as §1
The subject of series [13] is Brassica napus. Kind of series: Post-emergence herbicidal activity against Brassica napus (oilseed rape) at 1500 g/ha applied through spraying after first true leaf expanded. Format: functional. The procedure, abridged:
as §1

Series [14] concerns Amaranthus retroflexus. Kind of series: Post-emergence herbicidal activity against Amaranthus retroflexus at 1.5 kg/ha applied through spraying after first true leaf expanded. Format: functional. The procedure, abridged:
as §1

The test system of series [15] is Medicago sativa. Kind of series: Post-emergence herbicidal activity against Medicago sativa (alfalfa) at 1500 g/ha applied through spraying after first true leaf expanded. Format: functional. The method in brief:
as §1

The subject of series [16] is Zea mays. Kind of series: Phytotoxicity against Zea mays (maize) at 750 g/ha. To be noted: in vivo. Format: organism-based.
The test system of series [17] is Brassica napus. The series is described as follows: Post-emergence herbicidal activity against Brassica napus (oilseed rape) at 300 g/ha applied through spraying after first true leaf expanded. Format: functional. The procedure, abridged:
as §1

The test system of series [18] is Brassica napus. The series is described as follows: Post-emergence herbicidal activity against Brassica napus (oilseed rape) at 75 g/ha applied through spraying after first true leaf expanded. Format: functional. The method in brief: as §1
For series [19], the system named is Amaranthus retroflexus. Kind of series: Post-emergence herbicidal activity against Amaranthus retroflexus at 1500 g/ha applied through spraying after first true leaf expanded. Format: functional. The procedure, abridged: as §1
Series [20] deals with Brassica napus. The series is described as follows: Pre-emergence herbicidal activity against Brassica napus (oilseed rape) at 1.5 kg/ha applied through spraying immediately after seed plantings. Format: functional. The procedure, abridged: as §1
Series [21] deals with Medicago sativa. Kind of series: Post-emergence herbicidal activity against Medicago sativa (alfalfa) at 1.5 kg/ha applied through spraying after first true leaf expanded. Format: functional. The method in brief:
as §1

Molecules are shown by their SMILES.

In the case of `CCOCCOC(=O)/C(C#N)=C(/NCc1ccc(Cl)cc1)SC`, the Activity in [1] was found to be 80.6%; in series [2], 87%; in series [4] it was 76.9%; in [5], 59.3%. The same molecule yielded an ED50 in series [3] of 8.85 g/ha. The molecule further gave an ED90 in series [3] of 193.95 g/ha.
In the case of `C=CCOC(=O)/C(C#N)=C(/NCc1ccc(Cl)nc1)SC`, the Activity in series [6] is reported as 22.2%; in [7], 61.6%; in series [8], 15.9%; in series [9] it was 0%; in [10] it was 0%; in [11], 91.7%. Also, the Activity in [12] is 56.1%; in series [13] it was 91.7%; in series [14], 100%; in series [15], 100%; in series [16] it was “Non-toxic”; in series [17], 82.7%. Further, the Activity in series [18] is 33.3%; in [19], 100%; in series [20], 0%; in [21], 100%.
As to `CCOCCOC(=O)/C(C#N)=C(\NCc1ccc(Cl)nc1)C(C)C`, the Activity in [6] was determined as 72.1%; in series [7], 93%; in [8], 14%; in series [9], 23%; in series [10], 97.8%; in [11], 100%. In addition, the Activity in series [12] is 45.3%; in series [13], 100%; in series [14], 93.9%; in [15] it was 75.6%; in series [16], “Non-toxic”; in series [17], 100%. The Activity in series [18] was found to be 89.4%; in series [19] it was 100%; in series [20] it was 95.5%; in [21], 65.9%.
On to `CCOCCOC(=O)/C(C#N)=C(/NCc1ccc(Cl)nc1)SC`, for which the Activity is listed as 95.3% in series [1]; 52.3% in series [6]; 96.2% in series [7]; 36.3% in series [8]; 98.1% in [2]; 80.6% in series [11]. Further, the Activity is 57.5% in [12]; 100% in series [13]; 100% in [14]; 76.2% in series [15]; “Non-toxic” in series [16]; 100% in [17]. The Activity in [18] came out at 36.8%; in [19] it was 100%; in series [4] it was 88.9%; in series [5], 80.6%; in series [21], 75%. The same molecule displayed an ED50 in [3] of 4.35 g/ha. In [3], this molecule registered an ED90 of 39.3 g/ha.
